Legend:
[1] = test system: Ovis aries; assay: Percent reduction in Trichuris eggs per gram, after oral treatment of 100 mg/kg dose of compound perorally in sheep; type: functional, Egg
[2] = test system: Ovis aries; assay: Percent reduction in Oesophagostomum eggs per gram, after oral treatment of 100 mg/kg dose of compound perorally in sheep; type: functional, Egg
Outline: (§1)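 Naturally parasitized lambs were dosed orally at the stated mg/kg. Dosing was either as a suspension of finely ground compound by stomach tube, or as ground compound weighed into gelatin capsules and given by balling gun. Activity was scored by the clinical test method: the decrease in posttreatment helminth eggs per gram.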

[3] = test system: Ovis aries; assay: Percent reduction in Nematodirus eggs per gram, after oral treatment of 100 mg/kg dose of compound perorally in sheep; type: functional, Egg; outline: as §1
[4] = test system: Ovis aries; assay: Percent reduction in Trichostrongylus eggs per gram, after oral treatment of 100 mg/kg dose of compound perorally in sheep; type: functional, Egg
Outline: (§2)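 Naturally parasitized lambs, dosed orally either with a suspension by stomach tube or with finely ground compound in gelatin capsules by balling gun. Activity was scored by the clinical test method, meaning a significant fall in helminth egg counts after treatment.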

[5] = test system: Ovis aries; assay: Percent reduction in Ostertagia eggs per gram, after oral treatment of 100 mg/kg dose of compound perorally in sheep; type: functional, Egg; outline: as §1
[6] = test system: Ovis aries; assay: Percent reduction in Haemonchus eggs per gram, after oral treatment of 100 mg/kg dose of compound perorally in sheep; type: functional, Egg
Outline: (§3)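 Naturally parasitized lambs received compound orally, either as the aqueous suspension by stomach tube or as finely ground powder in gelatin capsules by balling gun. Activity was judged by the clinical test method, as a significant decrease in posttreatment helminth egg counts.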

[7] = test system: Ovis aries; assay: Percent reduction in Strongyloides eggs per gram, after oral treatment of 100 mg/kg dose of compound perorally in sheep; type: functional, Egg; outline: as §2
[8] = species: Mus musculus; assay: Percent clearance of Nematospiroides dubius from mouse after oral treatment of 1.87 mg/mouse/day; type: functional
Outline: (§4)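 Mice naturally carrying Syphacia obvelata were experimentally infected with Nematospiroides dubius and Hymenolepis nana, then grouped after a 2-week prepatency. Finely ground compound was suspended in aqueous 0.10% carboxymethylcellulose, 0.04% polysorbate 80 and 0.0042% polyparaben, and 0.1 mL was given orally by cannula once daily for 4 days to five mice. Necropsy followed 2 days later, scoring presence or absence of each parasite. Control clearance was subtracted from the treated clearance.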

[9] = species: Mus musculus; assay: Percent clearance of Syphacaia obvelata from mouse after oral treatment of 1.87 mg/mouse/day; type: functional; outline: as §4
[10] = test system: Ovis aries; assay: Percent reduction in Haemonchus eggs per gram, after treatment of 150 mg/kg dose of compound perorally; Toxic; details: Egg
[11] = species: Canis familiaris; assay: Percent reduction in Uncinaria eggs per gram, after oral treatment of 100 mg/dog dose of compound in a single treatment; type: functional, Canis lupus familiaris, Egg
Outline: (§5)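 Dogs naturally infected with Toxascaris leonina were experimentally infected with mixed Ancylostoma caninum and Uncinaria stenocephala larvae. Finely ground compound was given orally in gelatin capsules. Three egg count determinations were made before and three after treatment in each experiment.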

[12] = species: Canis familiaris; assay: percent reduction in Ancylostoma eggs per gram, after oral treatment of 100 mg/dog dose of compound in a single treatment; type: functional, Canis lupus familiaris, Egg; outline: as §5
[13] = species: Canis familiaris; assay: Percent reduction in Toxascaris eggs per gram, after oral treatment of 100 mg/dog dose of compound in a single treatment; type: functional, Canis lupus familiaris, Egg; outline: as §5
[14] = test system: Ovis aries; assay: Percent reduction in Haemonchus eggs per gram, after treatment of 100 mg/kg dose of compound perorally in sheep; Toxic; type: functional, organism-based; parameters: dose 100 mg/kg; details: Egg; outline: as §3
[15] = species: Canis familiaris; assay: Percent reduction in Uncinaria eggs per gram, after oral treatment of 200 mg/dog dose of compound in a single treatment; type: functional, Canis lupus familiaris, Egg; outline: as §5
[16] = species: Mus musculus; assay: Percent clearance of Nematospiroides dubius from mouse after oral treatment of 3.75 mg/mouse/day; type: functional; outline: as §4
[17] = species: Mus musculus; assay: Percent clearance of Syphacaia obvelata from mouse after oral treatment of 3.75 mg/mouse/day; type: functional; outline: as §4
[18] = species: Mus musculus; assay: Percent clearance of Nematospiroides dubius from mouse after oral treatment of 7.5 mg/mouse/day; type: functional; outline: as §4
[19] = species: Mus musculus; assay: Percent clearance of Syphacaia obvelata from mouse after oral treatment of 7.5 mg/mouse/day; type: functional; outline: as §4
[20] = species: Mus musculus; assay: Percent clearance of Hymenolepis nana from mouse after oral treatment of 7.5 mg/mouse/day; type: functional; outline: as §4
[21] = species: Mus musculus; assay: Percent clearance of Nematospiroides dubius from mouse after oral treatment of 0.47 mg/mouse/day; type: functional; outline: as §4
[22] = species: Mus musculus; assay: Percent clearance of Syphacaia obvelata from mouse after oral treatment of 0.47 mg/mouse/day; type: functional; outline: as §4
[23] = species: Canis familiaris; assay: Percent reduction in Ancylostoma eggs per gram, after oral treatment of 100 mg/dog dose of compound in a single treatment; type: functional, Canis lupus familiaris, Egg
Outline: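 Dogs naturally infected with Toxascaris leonina were experimentally infected with mixed Ancylostoma caninum and Uncinaria stenocephala larvae. Finely ground compound was given orally in gelatin capsules. Fecal egg counts were taken three times before and three times after treatment, and activity was taken as the fall in egg counts.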

[24] = test system: Ovis aries; assay: Percent reduction in Trichuris eggs per gram, after treatment with 100 mg/kg dose of compound perorally in sheep; type: functional, Egg; details: route oral; outline: as §2
[25] = test system: Ovis aries; assay: Percent reduction in Haemonchus eggs per gram, after treatment with 100 mg/kg dose of compound perorally in sheep; type: functional, Egg; details: route oral; outline: as §3
[26] = test system: Ovis aries; assay: Percent reduction in Oesophagostomum eggs per gram, after treatment with 100 mg/kg dose of compound perorally in sheep; type: functional, Egg; details: route oral; outline: as §1
[27] = test system: Ovis aries; assay: Percent reduction in Trichostrongylus eggs per gram, after treatment with 100 mg/kg dose of compound perorally in sheep; type: functional, Egg; details: route oral; outline: as §2
[28] = test system: Ovis aries; assay: Percent reduction in Ostertagia eggs per gram, after treatment with 100 mg/kg dose of compound perorally in sheep; type: functional, Egg; details: route oral; outline: as §1
[29] = test system: Ovis aries; assay: Percent reduction in Cooperia eggs per gram, after treatment with 100 mg/kg dose of compound perorally in sheep; type: functional, Egg; details: route oral; outline: as §3
[30] = test system: Ovis aries; assay: Percent reduction in Strongyloides eggs per gram, after treatment with 100 mg/kg dose of compound perorally in sheep; type: functional, Egg; details: route oral; outline: as §2
[31] = species: Canis familiaris; assay: percent reduction in Toxascaris eggs per gram, after oral treatment of 50 mg/dog dose of compound in a single treatment; type: functional, Canis lupus familiaris, Egg; outline: as §5
[32] = species: Canis familiaris; assay: percent reduction in Uncinaria eggs per gram, after oral treatment of 50 mg/dog dose of compound in a single treatment; type: functional, Canis lupus familiaris, Egg; outline: as §5
[33] = species: Mus musculus; assay: Percent clearance of Nematospiroides dubius from mouse after oral treatment of 0.32 mg/mouse/day; type: functional; outline: as §4
[34] = species: Mus musculus; assay: Percent clearance of Syphacaia obvelata from mouse after oral treatment of 0.32 mg/mouse/day; type: functional; outline: as §4

What does the source list for `Cl/C(=N\Nc1ccccc1)c1ccc(Cl)cc1`?
Reduction [1]: 0%; Reduction [2]: 100%; Reduction [3]: 100%; Reduction [4]: 99%; Reduction [5]: 100%; Reduction [6]: 100%; Reduction [7]: 100%

With `Cl/C(=N\Nc1ccccc1)c1cccc(Cl)c1` as the compound, how does the Parasite_Clearance [8] read?
Its Parasite_Clearance is 100%.

And the Parasite_Clearance [9]?
Its Parasite_Clearance is 100%.

What about the Reduction [10] of the same compound?
Its Reduction is “Toxic”.

Which Reduction [11] does the source give for `Cl/C(=N\Nc1ccc(Cl)c(Cl)c1)c1ccccc1` here?
The Reduction was 0%.

What about the Reduction [12] of the same compound?
The Reduction was 0%.

And the Reduction [13]?
Its Reduction is 0%.

What about the Reduction [14] of the same compound?
Its Reduction is “Toxic”.

`Cc1cc(/C(Cl)=N/Nc2ccccc2)ccc1[N+](=O)[O-]` was tested. Which Reduction [11] did it give?
Its Reduction is 0%.

What about the Reduction [15] of the same compound?
Its Reduction is 55%.

And the Parasite_Clearance [16]?
The Parasite_Clearance was 80%.

What about the Parasite_Clearance [17] of the same compound?
Its Parasite_Clearance is 100%.

How did the Parasite_Clearance [16] turn out when `Cl/C(=N\Nc1cc(Cl)c(Cl)cc1Cl)c1ccccc1` was run?
The Parasite_Clearance was 0%.

What about the Parasite_Clearance [17] of the same compound?
Its Parasite_Clearance is 33%.

What does the source list for `Cc1cc(Cl)ccc1N/N=C(\Cl)c1ccccc1`?
Parasite_Clearance [18]: 0%; Parasite_Clearance [19]: 0%

What does the source list for `O=[N+]([O-])c1ccc(/C(Cl)=N/Nc2ccccc2)c(Cl)c1`?
Parasite_Clearance [18]: 0%; Parasite_Clearance [19]: 0%

Which results are given for `Cl/C(=N\Nc1c(Cl)cc(Cl)cc1Cl)c1ccc(Cl)c(Cl)c1`?
Parasite_Clearance [18]: 0%; Parasite_Clearance [20]: 0%

`CC(C)c1ccc(/C(Cl)=N/Nc2ccccc2)cc1` was tested. Which Parasite_Clearance [21] did it give?
The Parasite_Clearance was 0%.

What about the Parasite_Clearance [22] of the same compound?
Its Parasite_Clearance is 0%.

With `Cl/C(=N\Nc1ccccc1)c1ccccc1Cl` as the compound, how does the Parasite_Clearance [8] read?
Its Parasite_Clearance is 40%.

What about the Parasite_Clearance [9] of the same compound?
The Parasite_Clearance was 20%.

`Cl/C(=N\Nc1ccc(Cl)cc1)c1ccccc1` was tested. Which Parasite_Clearance [21] did it give?
The Parasite_Clearance was 100%.

What about the Parasite_Clearance [22] of the same compound?
Its Parasite_Clearance is 80%.

`Cl/C(=N\Nc1ccccc1)c1ccc(Cl)c(Cl)c1` was tested. Which Parasite_Clearance [18] did it give?
Its Parasite_Clearance is 100%.

Which Reduction [11] does the source give for `Cc1ccccc1/C(Cl)=N/Nc1c(Cl)cc(Cl)cc1Cl` here?
The Reduction was 20%.

And the Reduction [13]?
The Reduction was 100%.

And the Reduction [23]?
Its Reduction is 0%.

And the Reduction [24]?
The Reduction was 0%.

And the Reduction [25]?
The Reduction was 85%.

What about the Reduction [26] of the same compound?
The Reduction was 11%.

What about the Reduction [27] of the same compound?
The Reduction was 14%.

And the Reduction [28]?
The Reduction was 67%.

What about the Reduction [29] of the same compound?
The Reduction was 33%.

And the Reduction [30]?
Its Reduction is 85%.

Which results are given for `Cl/C(=N\Nc1c(Cl)cc(Cl)cc1Cl)c1cccc(Cl)c1`?
Parasite_Clearance [18]: 50%; Parasite_Clearance [19]: 100%

Which Parasite_Clearance [21] does the source give for `Cc1ccccc1N/N=C(\Cl)c1ccccc1` here?
The Parasite_Clearance was 100%.

And the Parasite_Clearance [22]?
The Parasite_Clearance was 0%.

With `Cl/C(=N\Nc1cc(Cl)cc(Cl)c1)c1ccccc1` as the compound, how does the Reduction [31] read?
The Reduction was 40%.

What about the Reduction [32] of the same compound?
The Reduction was 57%.

And the Reduction [24]?
Its Reduction is 100%.

And the Reduction [25]?
Its Reduction is 97%.

And the Reduction [26]?
Its Reduction is 0%.

What about the Reduction [27] of the same compound?
Its Reduction is 100%.

And the Reduction [28]?
Its Reduction is 100%.

And the Reduction [30]?
The Reduction was 45%.

`Cl/C(=N\Nc1c(Cl)cc(Cl)cc1Cl)c1c(Cl)cccc1Cl` was tested. Which Parasite_Clearance [18] did it give?
The Parasite_Clearance was 0%.

And the Parasite_Clearance [20]?
Its Parasite_Clearance is 0%.

`Cl/C(=N\Nc1c(Cl)cc(Cl)cc1Cl)c1ccc(Br)cc1` was tested. Which Parasite_Clearance [16] did it give?
The Parasite_Clearance was 0%.

What about the Parasite_Clearance [17] of the same compound?
The Parasite_Clearance was 40%.

For `Cl/C(=N\Nc1ccccc1)c1ccc(Cl)cc1Cl`, which Parasite_Clearance [21] is on record?
The Parasite_Clearance was 0%.

What about the Parasite_Clearance [22] of the same compound?
The Parasite_Clearance was 0%.

How did the Parasite_Clearance [33] turn out when `Cl/C(=N\Nc1ccc(Br)cc1Br)c1ccccc1` was run?
The Parasite_Clearance was 0%.

What about the Parasite_Clearance [34] of the same compound?
The Parasite_Clearance was 0%.
